Data reported in ChEMBL document CHEMBL4400518, “Synthesis, antimicrobial and cytotoxic activities, and molecular docking studies of N-arylsulfonylindoles containing an aminoguanidine, a semicarbazide, and a thiosemicarbazide moiety” (Eur J Med Chem, 2019).
Values after ≈ are worked out from the molar mass of the structure shown.

Tests used:
Format in all cases: functional
Staphylococcus aureus [1] = assay: Antibacterial activity against Staphylococcus aureus CMCC(B) 26003 measured after 24 hrs by ELISA; conditions: CMCC(B) 26003, 24 h
Summary of the method: (§1)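 Broth microdilution MIC. Mid-log bacteria in MHB or TSB diluted 1000-fold, inoculated at 10^5 CFU/mL. Compounds added from DMSO stocks; final DMSO at most 0.05%. Incubation 24 h at 37 °C. Growth read as absorbance at 630 nm. MIC taken as the lowest concentration giving complete growth inhibition. Three independent experiments.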

Staphylococcus aureus [2] = assay: Antibacterial activity against Staphylococcus aureus CMCC 25923 measured after 24 hrs by ELISA; conditions: CMCC 25923, 24 h; summary of the method: as §1
Streptococcus pyogenes = assay: Antibacterial activity against Streptococcus pyogenes CMCC 32067 measured after 24 hrs by ELISA; conditions: CMCC 32067, 24 h; summary of the method: as §1
Streptococcus pneumoniae = assay: Antibacterial activity against Streptococcus pneumoniae CMCC 31968 measured after 24 hrs by ELISA; conditions: CMCC 31968, 24 h
Enterococcus faecalis = assay: Antibacterial activity against Enterococcus faecalis CMCC 29212 measured after 24 hrs by ELISA; conditions: CMCC 29212, 24 h; summary of the method: as §1
Bacillus subtilis = assay: Antibacterial activity against Bacillus subtilis CMCC 63501 measured after 24 hrs by ELISA; conditions: CMCC 63501, 24 h; summary of the method: as §1
Escherichia coli [3] = assay: Antibacterial activity against Escherichia coli CMCC 25922 measured after 24 hrs by ELISA; conditions: CMCC 25922, 24 h; summary of the method: as §1
Escherichia coli [4] = assay: Antibacterial activity against Escherichia coli CMCC 44568 measured after 24 hrs by ELISA; conditions: CMCC 44568, 24 h; summary of the method: as §1
Pseudomonas aeruginosa [5] = assay: Antibacterial activity against Pseudomonas aeruginosa CMCC 27853 measured after 24 hrs by ELISA; conditions: CMCC 27853, 24 h; summary of the method: as §1
Pseudomonas aeruginosa [6] = assay: Antibacterial activity against Pseudomonas aeruginosa CMCC 10104 measured after 24 hrs by ELISA; conditions: CMCC 10104, 24 h; summary of the method: as §1

Compound: CC/C(=N/NC(=N)N)c1cn(S(=O)(=O)c2ccc(C)cc2)c2ccccc12
- MIC (Staphylococcus aureus [1]): 5.22 µM (≈ 2 µg/mL)
- MIC (Staphylococcus aureus [2]): 10.4 µM (≈ 4 µg/mL)
- MIC (Streptococcus pyogenes): 5.22 µM (≈ 2 µg/mL)
- MIC (Streptococcus pneumoniae): 83.5 µM (≈ 32 µg/mL)
- MIC (Enterococcus faecalis): 20.9 µM (≈ 8.01 µg/mL)
- MIC (Bacillus subtilis): 10.4 µM (≈ 4 µg/mL)
- MIC (Escherichia coli [3]): 20.9 µM (≈ 8.01 µg/mL)
- MIC (Escherichia coli [4]): 20.9 µM (≈ 8.01 µg/mL)
- MIC (Pseudomonas aeruginosa [5]): 334 µM (≈ 128 µg/mL)
- MIC (Pseudomonas aeruginosa [6]): > 334 µM

Compound: Cc1ccc(S(=O)(=O)n2cc(/C=N\NC(N)=S)c3cc(Br)ccc32)cc1
- MIC (Staphylococcus aureus [1]): 284 µM (≈ 128 µg/mL)
- MIC (Staphylococcus aureus [2]): > 284 µM
- MIC (Streptococcus pyogenes): > 284 µM
- MIC (Streptococcus pneumoniae): > 284 µM
- MIC (Enterococcus faecalis): > 284 µM
- MIC (Bacillus subtilis): > 284 µM
- MIC (Escherichia coli [3]): > 284 µM
- MIC (Escherichia coli [4]): > 284 µM
- MIC (Pseudomonas aeruginosa [5]): > 284 µM
- MIC (Pseudomonas aeruginosa [6]): > 284 µM

Compound: NC(=O)N/N=C\c1cn(S(=O)(=O)c2ccccc2)c2ccccc12
- MIC (Staphylococcus aureus [1]): 93.6 µM (≈ 32 µg/mL)
- MIC (Staphylococcus aureus [2]): 93.6 µM (≈ 32 µg/mL)
- MIC (Streptococcus pyogenes): > 374 µM
- MIC (Streptococcus pneumoniae): > 374 µM
- MIC (Enterococcus faecalis): > 374 µM
- MIC (Bacillus subtilis): 93.6 µM (≈ 32 µg/mL)
- MIC (Escherichia coli [3]): > 374 µM
- MIC (Escherichia coli [4]): > 374 µM
- MIC (Pseudomonas aeruginosa [5]): > 374 µM
- MIC (Pseudomonas aeruginosa [6]): > 374 µM

Compound: C/C(=N/NC(N)=O)c1cn(S(=O)(=O)c2ccc(C)cc2)c2ccc(Br)cc12
- MIC (Staphylococcus aureus [1]): 286 µM (≈ 128 µg/mL)
- MIC (Staphylococcus aureus [2]): > 286 µM
- MIC (Streptococcus pyogenes): > 286 µM
- MIC (Streptococcus pneumoniae): > 286 µM
- MIC (Enterococcus faecalis): > 286 µM
- MIC (Bacillus subtilis): 8.93 µM (≈ 4.01 µg/mL)
- MIC (Escherichia coli [3]): > 286 µM
- MIC (Escherichia coli [4]): > 286 µM
- MIC (Pseudomonas aeruginosa [5]): > 286 µM
- MIC (Pseudomonas aeruginosa [6]): > 286 µM

Compound: Cc1ccc(S(=O)(=O)n2cc(/C=N\NC(N)=S)c3ccccc32)cc1
- MIC (Staphylococcus aureus [1]): 343 µM (≈ 128 µg/mL)
- MIC (Staphylococcus aureus [2]): > 343 µM
- MIC (Streptococcus pyogenes): > 343 µM
- MIC (Streptococcus pneumoniae): > 343 µM
- MIC (Enterococcus faecalis): > 343 µM
- MIC (Bacillus subtilis): > 343 µM
- MIC (Escherichia coli [3]): > 343 µM
- MIC (Escherichia coli [4]): > 343 µM
- MIC (Pseudomonas aeruginosa [5]): 343 µM (≈ 128 µg/mL)
- MIC (Pseudomonas aeruginosa [6]): > 343 µM

Compound: CC/C(=N/NC(N)=O)c1cn(S(=O)(=O)c2ccc(C)cc2)c2ccccc12
- MIC (Staphylococcus aureus [1]): 333 µM (≈ 128 µg/mL)
- MIC (Staphylococcus aureus [2]): 83.3 µM (≈ 32 µg/mL)
- MIC (Streptococcus pyogenes): > 333 µM
- MIC (Streptococcus pneumoniae): > 333 µM
- MIC (Enterococcus faecalis): > 333 µM
- MIC (Bacillus subtilis): 333 µM (≈ 128 µg/mL)
- MIC (Escherichia coli [3]): > 333 µM
- MIC (Escherichia coli [4]): > 333 µM
- MIC (Pseudomonas aeruginosa [5]): > 333 µM
- MIC (Pseudomonas aeruginosa [6]): > 333 µM

Compound: C/C(=N/NC(N)=S)c1cn(S(=O)(=O)c2ccc(C)cc2)c2ccccc12
- MIC (Staphylococcus aureus [1]): 332 µM (≈ 128 µg/mL)
- MIC (Staphylococcus aureus [2]): 332 µM (≈ 128 µg/mL)
- MIC (Streptococcus pyogenes): > 332 µM
- MIC (Streptococcus pneumoniae): > 332 µM
- MIC (Enterococcus faecalis): 332 µM (≈ 128 µg/mL)
- MIC (Bacillus subtilis): 166 µM (≈ 64.1 µg/mL)
- MIC (Escherichia coli [3]): 332 µM (≈ 128 µg/mL)
- MIC (Escherichia coli [4]): 332 µM (≈ 128 µg/mL)
- MIC (Pseudomonas aeruginosa [5]): 332 µM (≈ 128 µg/mL)
- MIC (Pseudomonas aeruginosa [6]): > 332 µM

Compound: NC(=S)N/N=C\c1cn(S(=O)(=O)c2ccccc2)c2ccc(Br)cc12
- MIC (Staphylococcus aureus [1]): 294 µM (≈ 128 µg/mL)
- MIC (Staphylococcus aureus [2]): > 294 µM
- MIC (Streptococcus pyogenes): > 294 µM
- MIC (Streptococcus pneumoniae): > 294 µM
- MIC (Enterococcus faecalis): > 294 µM
- MIC (Bacillus subtilis): > 294 µM
- MIC (Escherichia coli [3]): > 294 µM
- MIC (Escherichia coli [4]): > 294 µM
- MIC (Pseudomonas aeruginosa [5]): > 294 µM
- MIC (Pseudomonas aeruginosa [6]): > 294 µM

Compound: Cc1ccc(S(=O)(=O)n2cc(/C=N\NC(N)=O)c3cc(Br)ccc32)cc1
- MIC (Staphylococcus aureus [1]): 295 µM (≈ 128 µg/mL)
- MIC (Staphylococcus aureus [2]): > 295 µM
- MIC (Streptococcus pyogenes): > 295 µM
- MIC (Streptococcus pneumoniae): > 295 µM
- MIC (Enterococcus faecalis): > 295 µM
- MIC (Bacillus subtilis): 9.22 µM (≈ 4.01 µg/mL)
- MIC (Escherichia coli [3]): > 295 µM
- MIC (Escherichia coli [4]): > 295 µM
- MIC (Pseudomonas aeruginosa [5]): > 295 µM
- MIC (Pseudomonas aeruginosa [6]): > 295 µM

Compound: C/C(=N/NC(N)=O)c1cn(S(=O)(=O)c2ccc(C)cc2)c2ccccc12
- MIC (Staphylococcus aureus [1]): 346 µM (≈ 128 µg/mL)
- MIC (Staphylococcus aureus [2]): > 346 µM
- MIC (Streptococcus pyogenes): > 346 µM
- MIC (Streptococcus pneumoniae): > 346 µM
- MIC (Enterococcus faecalis): > 346 µM
- MIC (Bacillus subtilis): 346 µM (≈ 128 µg/mL)
- MIC (Escherichia coli [3]): > 346 µM
- MIC (Escherichia coli [4]): > 346 µM
- MIC (Pseudomonas aeruginosa [5]): > 346 µM
- MIC (Pseudomonas aeruginosa [6]): > 346 µM

Compound: CC/C(=N/NC(=N)N)c1cn(S(=O)(=O)c2ccccc2)c2ccccc12
- MIC (Staphylococcus aureus [1]): 21.7 µM (≈ 8.01 µg/mL)
- MIC (Staphylococcus aureus [2]): 21.7 µM (≈ 8.01 µg/mL)
- MIC (Streptococcus pyogenes): 10.8 µM (≈ 4 µg/mL)
- MIC (Streptococcus pneumoniae): 10.8 µM (≈ 4 µg/mL)
- MIC (Enterococcus faecalis): 43.4 µM (≈ 16 µg/mL)
- MIC (Bacillus subtilis): > 347 µM
- MIC (Escherichia coli [3]): 43.4 µM (≈ 16 µg/mL)
- MIC (Escherichia coli [4]): 43.4 µM (≈ 16 µg/mL)
- MIC (Pseudomonas aeruginosa [5]): 173 µM (≈ 64.1 µg/mL)
- MIC (Pseudomonas aeruginosa [6]): 43.4 µM (≈ 16 µg/mL)

Compound: CC/C(=N/NC(N)=O)c1cn(S(=O)(=O)c2ccc(C)cc2)c2ccc(Br)cc12
- MIC (Staphylococcus aureus [1]): > 277 µM
- MIC (Staphylococcus aureus [2]): > 277 µM
- MIC (Streptococcus pyogenes): > 277 µM
- MIC (Streptococcus pneumoniae): > 277 µM
- MIC (Enterococcus faecalis): > 277 µM
- MIC (Bacillus subtilis): > 277 µM
- MIC (Escherichia coli [3]): > 277 µM
- MIC (Escherichia coli [4]): > 277 µM
- MIC (Pseudomonas aeruginosa [5]): > 277 µM
- MIC (Pseudomonas aeruginosa [6]): > 277 µM

Compound: C/C(=N/NC(N)=S)c1cn(S(=O)(=O)c2ccccc2)c2ccccc12
- MIC (Staphylococcus aureus [1]): 344 µM (≈ 128 µg/mL)
- MIC (Staphylococcus aureus [2]): 344 µM (≈ 128 µg/mL)
- MIC (Streptococcus pyogenes): > 344 µM
- MIC (Streptococcus pneumoniae): > 344 µM
- MIC (Enterococcus faecalis): > 344 µM
- MIC (Bacillus subtilis): 172 µM (≈ 64.1 µg/mL)
- MIC (Escherichia coli [3]): 344 µM (≈ 128 µg/mL)
- MIC (Escherichia coli [4]): 344 µM (≈ 128 µg/mL)
- MIC (Pseudomonas aeruginosa [5]): 344 µM (≈ 128 µg/mL)
- MIC (Pseudomonas aeruginosa [6]): > 344 µM

Compound: CC/C(=N/NC(N)=S)c1cn(S(=O)(=O)c2ccc(C)cc2)c2ccc(Br)cc12
- MIC (Staphylococcus aureus [1]): 134 µM (≈ 64.2 µg/mL)
- MIC (Staphylococcus aureus [2]): 268 µM (≈ 128 µg/mL)
- MIC (Streptococcus pyogenes): > 268 µM
- MIC (Streptococcus pneumoniae): > 268 µM
- MIC (Enterococcus faecalis): > 268 µM
- MIC (Bacillus subtilis): > 268 µM
- MIC (Escherichia coli [3]): 268 µM (≈ 128 µg/mL)
- MIC (Escherichia coli [4]): 268 µM (≈ 128 µg/mL)
- MIC (Pseudomonas aeruginosa [5]): > 268 µM
- MIC (Pseudomonas aeruginosa [6]): > 268 µM
